Screening results as filed in PubChem.
KCNQ1 block: blocks the human KCNQ1 potassium channel; P51787; CHO-K1 KCNQ1, FluxOR thallium flux fluorescence; active compounds read high; B-score at 10 µM; 310,000 compounds, 1.3% hits; AID 2642;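 active means compounds whose thallium flux B-score, printed positive for inhibition, exceeds three library SD while starting fluorescence stays within three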;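 further: channel opened by potassium depolarization with thallium stimulus after 20 min compound exposure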
Kir21 block: blocks the mouse Kir2.1 inward-rectifier potassium channel. P35561. B-score at 10 µM. HEK293-Kir2.1, FluxOR thallium flux fluorescence; active compounds read low. 310,000 compounds, 0.85% hits;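 active means fluorescence ratio B-score at or below minus 3 SD of library scores, with starting-brightness B-score within 2 SD, cut at about -4.2 in these data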;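 further: channel flux triggered by added potassium and thallium sulfate stimulus; B-score of peak minus minimum fluorescence over baseline after thallium stimulus; more negative B-score means stronger Kir2.1 block with less thallium influx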
hERG protect: compounds protecting human hERG from proarrhythmic drug block | CHO-hERG, FluxOR thallium flux, dofetilide IC70 present | activation (rescue from dofetilide block), less the hit threshold, % at 10 µM | 310,000 compounds, 0.51% hits;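 active means activation above the mean of controls blocked by dofetilide plus 5 SD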;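 further: thallium influx through hERG after potassium depolarization seen as dye fluorescence rise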
Target sequence (Q12809 whole entry, looked up): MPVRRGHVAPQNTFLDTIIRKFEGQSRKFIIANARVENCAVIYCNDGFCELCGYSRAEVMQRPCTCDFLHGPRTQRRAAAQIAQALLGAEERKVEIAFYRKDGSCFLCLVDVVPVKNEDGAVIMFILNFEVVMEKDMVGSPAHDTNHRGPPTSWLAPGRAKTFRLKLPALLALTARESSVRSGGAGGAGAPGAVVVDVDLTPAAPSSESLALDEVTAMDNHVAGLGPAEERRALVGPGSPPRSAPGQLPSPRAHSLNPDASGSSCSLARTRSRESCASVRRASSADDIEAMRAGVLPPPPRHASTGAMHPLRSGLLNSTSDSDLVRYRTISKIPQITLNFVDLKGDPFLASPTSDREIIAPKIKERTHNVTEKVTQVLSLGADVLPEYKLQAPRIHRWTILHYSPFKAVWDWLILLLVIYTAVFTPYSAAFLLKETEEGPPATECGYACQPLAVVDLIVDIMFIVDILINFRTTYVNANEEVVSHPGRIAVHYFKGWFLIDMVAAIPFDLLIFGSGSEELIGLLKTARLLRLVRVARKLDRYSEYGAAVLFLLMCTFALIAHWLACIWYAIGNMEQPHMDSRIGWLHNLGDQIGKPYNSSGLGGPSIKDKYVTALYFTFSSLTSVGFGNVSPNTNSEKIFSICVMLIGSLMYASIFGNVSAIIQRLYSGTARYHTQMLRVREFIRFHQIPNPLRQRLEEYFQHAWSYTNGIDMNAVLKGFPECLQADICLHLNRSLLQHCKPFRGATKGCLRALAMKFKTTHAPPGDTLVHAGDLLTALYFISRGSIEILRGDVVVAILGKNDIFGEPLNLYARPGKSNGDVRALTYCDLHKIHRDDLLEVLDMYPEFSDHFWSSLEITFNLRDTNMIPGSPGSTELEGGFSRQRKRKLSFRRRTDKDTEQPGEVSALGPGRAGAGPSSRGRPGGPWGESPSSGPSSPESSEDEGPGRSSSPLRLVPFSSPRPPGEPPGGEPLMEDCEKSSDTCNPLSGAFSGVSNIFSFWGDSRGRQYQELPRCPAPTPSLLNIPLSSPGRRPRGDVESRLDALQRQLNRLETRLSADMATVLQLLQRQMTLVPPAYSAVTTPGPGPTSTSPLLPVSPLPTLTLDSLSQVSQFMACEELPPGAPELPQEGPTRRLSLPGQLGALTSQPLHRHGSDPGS
KCNK3 block: human KCNK3 channel inhibition, primary screen; O14649; CHO-KCNK3 thallium flux, FluxOR fluorescence; active compounds read low; B-score at 10 µM; 340,000 compounds, 0.84% hits;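 active means B-score under library mean minus 4 SD, starting fluorescence ratio at most library mean plus 5 SD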;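 further: more negative B-score means stronger inhibition of thallium flux through KCNK3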
KCNK9 block: human KCNK9 channel inhibition | B-score at 10 µM | AID 488922 | Q9NPC2 | 310,000 compounds, 1.2% hits | HEK293 KCNK9, FluxOR thallium flux fluorescence; active compounds read low;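 active means ratio B-score over 3 SD below the library mean, with starting fluorescence within 5 SD of its mean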;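 further: negative B-score means less thallium flux so channel inhibition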
KCNQ1 pot: human KCNQ1 channel potentiation or activation. B-score at 10 µM. 310,000 compounds, 0.35% hits. CHO-K1 KCNQ1, thallium flux FluxOR fluorescence; active compounds read high;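 active means fluorescence ratio B-score, a plate-corrected score, at least three library SD, with initial intensity B-score within 5 SD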
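Medium – assay buffer, equal DMSO in all wells · Material – CHO-K1 cell line with stable KCNQ1 potassium channel expression · Signal – kinetic FluxOR thallium fluorescence, 10-s 1-Hz baseline, 110-s post-stimulus read · Compound – single concentration per compound, DMSO matched to controls · Schedule – 37 °C overnight plating, 90-min dark dye load, 20-min compound pretreatment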
Each line names hits and unclear results; the compound was inactive in the other large screens. Shown are actives, neighbours in structure and some others; about 3.7% of the full set was active somewhere.

O=C(CSc1ccc(Cl)cc1)NC1CCCc2ccccc21 (stereo unspecified)	none
O=C(Nc1ncc([N+](=O)[O-])s1)c1cccc([N+](=O)[O-])c1	KCNQ1 block 8
Oc1ccccc1-c1nc(NC2CCCC2)c2ccccc2n1	none
COc1cc(OC)cc(-c2nnc(Nc3nc4c(F)cccc4s3)o2)c1	hERG protect 5.9, KCNQ1 pot 22
Cc1noc(C)c1S(=O)(=O)Nc1cccc(C(F)(F)F)c1	KCNQ1 block 6
FC(F)(F)c1ccc(Oc2ccccc2Cl)nc1	none
O=C(COc1ccc(Cl)cc1)NNC(=O)C(=O)NC1CCCCC1	hERG protect 15, KCNQ1 pot 11
COc1ccc(C(=O)c2sc(Nc3ccccc3)c(C(=O)Nc3ccc(OC)c(OC)c3)c2N)cc1	KCNQ1 block 7
COc1ccc(CCC(C)NCc2ccc(F)cc2)cc1 (stereo unspecified)	Kir21 block -6.1
CCOC(=O)C(C)Sc1nc(-c2ccccc2)nc2ccccc12 (stereo unspecified)	KCNK9 block -7.6
CC(C)OC(=O)NC(c1ccccc1)C(Cl)(Cl)Cl (stereo unspecified)	none
CC1CC(=O)C(C(C2=C(O)CC(C)CC2=O)c2ccccc2)=C(O)C1 (stereo unspecified)	none (no result: KCNQ1 block, Kir21 block, hERG protect, KCNK9 block, KCNQ1 pot)
CCOc1ccc(CN(C(=O)c2oc3cc(C)ccc3c2C)C2CCS(=O)(=O)C2)cc1 (stereo unspecified)	KCNK9 block -6.7
Cc1ccc(S(=O)(=O)N(C)C)cc1NC(=S)NC(C)CCCC(C)C (stereo unspecified)	hERG protect 6.6
COc1ccc(COCCN2CCN(S(=O)(=O)c3ccc(C)cc3)CCC2=O)cc1	none (no result: KCNK3 block)
CCN(CC)S(=O)(=O)c1ccc(C(=O)NCCOC(=O)c2ccc(F)cc2F)cc1	none
c1ccc(-c2csc3ncnc(NCc4ccccn4)c23)cc1	none
Cc1[nH]nc(SCC(=O)N2CCCCC2)c1[N+](=O)[O-]	KCNQ1 pot 10
O=C(CCC1CCCCC1)NCc1ccc(F)cc1	none
Cc1ccc(S(=O)(=O)N2CCN(Cc3cc(=O)n4ccccc4n3)CC2)c(C)c1	none (no result: KCNQ1 block, Kir21 block, hERG protect, KCNK9 block, KCNQ1 pot)
O=C(NNc1nc2c(F)cc(F)cc2s1)c1ccccc1	KCNQ1 pot 61
Cc1ccc(C(OC(=O)c2ccco2)C(=O)NC(C)(C)C)cc1 (stereo unspecified)	none
Cc1ncsc1C(=O)N1N=C2/C(=C/c3ccccc3)CCCC2C1c1ccccc1 (stereo unspecified)	KCNQ1 block 7, KCNK9 block -7.6
Cc1ccc(S(=O)(=O)N(C)C)cc1NC(=S)NC(C)CCC(C)C (stereo unspecified)	none
Fc1ccc(Cn2cccc2C2=NC(c3ccccc3)CO2)cc1 (stereo unspecified)	Kir21 block -5.94
CCOc1ccc2nc(/N=C/c3nc(-c4ccc(Br)cc4)oc3O)sc2c1	hERG protect 6.7, KCNQ1 pot 25
CCNC(=S)N=Nc1c(O)n(Cc2ccc(Cl)cc2)c2ccccc12	KCNQ1 pot 18
CC1CCc2c(sc3ncnc(SCC(=O)Nc4ccc(C(=O)O)cc4)c23)C1 (stereo unspecified)	none
COc1ccc(/C=N/NC(=O)c2cc(-c3ccc(C)cc3C)nc3ccccc23)cc1COC(C)=O	KCNK3 block -8.79
Cc1nn(-c2ccc(Cl)cc2)c(=O)c2ccccc12	none
CCOC(=O)c1c(C)[nH]c(N=Nc2ccc(C)cc2)c1C	none
COc1ccccc1CC(=O)Nc1cc2oc3ccccc3c2cc1OC	KCNK9 block -6.94
Cc1ccccc1C(=O)c1cccn1CC(=O)NCC(C)c1ccccc1 (stereo unspecified)	Kir21 block -6.4
O=C(COc1ccccc1)N=C1SC2CS(=O)(=O)CC2N1c1ccc(F)cc1F (stereo unspecified)	none
CCNC(=O)NC(=O)C(C)OC(=O)C(C)(C)Oc1ccc(Cl)cc1 (stereo unspecified)	Kir21 block -5.31
COc1ccccc1CNC(=O)CN1C(=O)NC(Cc2ccccc2)(c2ccccc2)C1=O (stereo unspecified)	none (no result: KCNQ1 block, Kir21 block, hERG protect, KCNK9 block, KCNQ1 pot)
Cc1ccc(Nc2nc(N3CCOCC3)c3ccccc3n2)cc1	none
COc1ccc(C(=O)N/N=C/c2ccccc2OC(=O)c2ccccc2)cc1	KCNK9 block -13.7
CCOC(=O)c1ccccc1NC(=O)Cn1c(-c2nonc2N)nc2ccccc21	KCNK9 block -7.6
O=C(COc1ccc(S(=O)(=O)N2CCCC2)cc1)Nc1ccc2c(c1)OCCO2	none
CCCN(CCC)CCNC(=O)c1cc2c(-c3ccccc3F)nn(C)c2s1	none
CCc1c(C)sc(NC(=O)c2cccs2)c1C(=O)OC(C)C	KCNK9 block -6.6
OCCN1CCN(c2cc(-c3ccccc3)c3ccccc3n2)CC1	none
